Results published in ChEMBL document CHEMBL4145593, “Discovery of Orally Bioavailable Selective Inhibitors of the Sodium-Phosphate Cotransporter NaPi2a (SLC34A1)” (ACS Med Chem Lett, 2018).

Legend:
[1] = Apparent intrinsic clearance in rat liver microsomes; type: ADME, microsome; conditions: read-out: CLH(app)
[2] = AUC (0 to 24 hrs) in C57BL6 mouse at 1 mg/kg, iv; type: ADME, organism-based; design: dose 1 mg/kg, time < 24 hr, route intravenous; conditions: in vivo
Summary of the method: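 Single IV bolus at 1 mg/kg in vehicle 10% DMSO/30% PEG-400/60% water (2 mL/kg). Values are the arithmetic mean of n = 2 animals.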

- microsomal CLint [1]: < 14 µL/min/mg
- AUC(0-t) at 24 h [2]: 760 ng·h/mL
SMILES: Cc1[nH]c2c(N3CCO[C@H](CO)C3)c(C#N)c(C(F)(F)F)nc2c1Cl
